Assay results published in ChEMBL document CHEMBL3739379, “Anti-Candida activity and cytotoxicity of a large library of new N-substituted-1,3-thiazolidin-4-one derivatives” (Eur J Med Chem, 2016).
≈ marks a conversion by molar mass, not a printed value.

The compounds below were run on Staphylococcus aureus (assay: Antibacterial activity against Staphylococcus aureus after 18 to 22 hrs by broth microdilution method). Conditions: not given.
Format: functional
Method in brief: (§1)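 Broth microdilution per NCCLS in Mueller-Hinton II broth; isolates subcultured for purity. Compounds dissolved in DMSO, serial dilutions 256 to 0.5 µg/mL; inoculum 10^5/mL. Controls: organism without compound, medium only. Incubation 18 to 22 h at 35 °C. MIC is the lowest concentration giving complete growth inhibition, read by unaided eye.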
Compound `CC/C(C)=N/N=C1\SCC(=O)N1CN1C(=O)c2ccccc2C1=O` has an MIC of over 256 µg/mL. For `C/C(=N\N=C1/SCC(=O)N1CN1C(=O)c2ccccc2C1=O)c1cccs1`, the MIC was over 256 µg/mL. `O=C1CS/C(=N\N=C\c2cccnc2)N1Cc1ccc([N+](=O)[O-])cc1` was tested, and the MIC was over 256 µg/mL. Work on `CCCCCC/C(C)=N/N=C1\SCC(=O)N1Cc1ccc([N+](=O)[O-])cc1` yielded an MIC of over 256 µg/mL.

What follows are compounds tested on Staphylococcus warneri (assay: Antibacterial activity against Staphylococcus warneri after 18 to 22 hrs by broth microdilution method). Conditions: not given.
Format: functional
Method in brief: as §1
With `CC/C(C)=N/N=C1\SCC(=O)N1CN1C(=O)c2ccccc2C1=O` the MIC was over 256 µg/mL. Compound `C/C(=N\N=C1/SCC(=O)N1CN1C(=O)c2ccccc2C1=O)c1cccs1` has an MIC of over 256 µg/mL. Compound `O=C1CS/C(=N\N=C\c2cccnc2)N1Cc1ccc([N+](=O)[O-])cc1` has an MIC of over 256 µg/mL. `CCCCCC/C(C)=N/N=C1\SCC(=O)N1Cc1ccc([N+](=O)[O-])cc1` was tested, and the MIC was over 256 µg/mL.

Each compound was assayed on Enterococcus faecalis (assay: Antibacterial activity against […] faecalis after 18 to 22 hrs by broth microdilution method). Conditions: not given.
Format: functional
Method in brief: as §1
With `CC/C(C)=N/N=C1\SCC(=O)N1CN1C(=O)c2ccccc2C1=O` the MIC was over 256 µg/mL. `C/C(=N\N=C1/SCC(=O)N1CN1C(=O)c2ccccc2C1=O)c1cccs1` gave an MIC of over 256 µg/mL. With `O=C1CS/C(=N\N=C\c2cccnc2)N1Cc1ccc([N+](=O)[O-])cc1` the MIC was over 256 µg/mL. In the case of `CCCCCC/C(C)=N/N=C1\SCC(=O)N1Cc1ccc([N+](=O)[O-])cc1`, the MIC is reported as over 256 µg/mL.

These compounds were tested on Staphylococcus haemolyticus (assay: Antibacterial activity against Staphylococcus haemolyticus after 18 to 22 hrs by broth microdilution method). Conditions: not given.
Format: functional
Method in brief: as §1
With `CC/C(C)=N/N=C1\SCC(=O)N1CN1C(=O)c2ccccc2C1=O` the MIC was over 256 µg/mL. For `C/C(=N\N=C1/SCC(=O)N1CN1C(=O)c2ccccc2C1=O)c1cccs1`, the MIC was over 256 µg/mL. `O=C1CS/C(=N\N=C\c2cccnc2)N1Cc1ccc([N+](=O)[O-])cc1` gave an MIC of over 256 µg/mL. For `CCCCCC/C(C)=N/N=C1\SCC(=O)N1Cc1ccc([N+](=O)[O-])cc1`, the MIC was over 256 µg/mL.

The compounds below were run on Escherichia coli (assay: Antibacterial activity against Escherichia coli at after 18 to 22 hrs by broth microdilution method). Conditions: not given.
Format: functional
Method in brief: as §1
For `CC/C(C)=N/N=C1\SCC(=O)N1CN1C(=O)c2ccccc2C1=O`, the MIC was over 256 µg/mL. With `C/C(=N\N=C1/SCC(=O)N1CN1C(=O)c2ccccc2C1=O)c1cccs1` the MIC was over 256 µg/mL. `O=C1CS/C(=N\N=C\c2cccnc2)N1Cc1ccc([N+](=O)[O-])cc1` showed an MIC of over 256 µg/mL. For `CCCCCC/C(C)=N/N=C1\SCC(=O)N1Cc1ccc([N+](=O)[O-])cc1`, the MIC was over 256 µg/mL.

These compounds were tested on Proteus mirabilis (assay: Antibacterial activity against Proteus mirabilis after 18 to 22 hrs by broth microdilution method). Conditions: not given.
Format: functional
Method in brief: as §1
In the case of `CC/C(C)=N/N=C1\SCC(=O)N1CN1C(=O)c2ccccc2C1=O`, the MIC is reported as over 256 µg/mL. Work on `C/C(=N\N=C1/SCC(=O)N1CN1C(=O)c2ccccc2C1=O)c1cccs1` yielded an MIC of over 256 µg/mL. Work on `O=C1CS/C(=N\N=C\c2cccnc2)N1Cc1ccc([N+](=O)[O-])cc1` yielded an MIC of over 256 µg/mL. `CCCCCC/C(C)=N/N=C1\SCC(=O)N1Cc1ccc([N+](=O)[O-])cc1` gave an MIC of over 256 µg/mL.

What follows are compounds tested on Enterobacter sp. (assay: Antibacterial activity against Enterobacter sp. after 18 to 22 hrs by broth microdilution method). Conditions: not given.
Format: functional
Method in brief: as §1
`CC/C(C)=N/N=C1\SCC(=O)N1CN1C(=O)c2ccccc2C1=O` was tested, and the MIC was over 256 µg/mL. `C/C(=N\N=C1/SCC(=O)N1CN1C(=O)c2ccccc2C1=O)c1cccs1` gave an MIC of over 256 µg/mL. Work on `O=C1CS/C(=N\N=C\c2cccnc2)N1Cc1ccc([N+](=O)[O-])cc1` yielded an MIC of over 256 µg/mL. `CCCCCC/C(C)=N/N=C1\SCC(=O)N1Cc1ccc([N+](=O)[O-])cc1` gave an MIC of over 256 µg/mL.

The compounds below were run on Klebsiella oxytoca (assay: Antibacterial activity against Klebsiella oxytoca after 18 to 22 hrs by broth microdilution method). Conditions: not given.
Format: functional
Method in brief: as §1
With `CC/C(C)=N/N=C1\SCC(=O)N1CN1C(=O)c2ccccc2C1=O` the MIC was over 256 µg/mL. Compound `C/C(=N\N=C1/SCC(=O)N1CN1C(=O)c2ccccc2C1=O)c1cccs1` has an MIC of over 256 µg/mL. `O=C1CS/C(=N\N=C\c2cccnc2)N1Cc1ccc([N+](=O)[O-])cc1` was tested, and the MIC was over 256 µg/mL. Compound `CCCCCC/C(C)=N/N=C1\SCC(=O)N1Cc1ccc([N+](=O)[O-])cc1` has an MIC of over 256 µg/mL.

What follows are compounds tested on Candida albicans (assay: Antifungal activity against Candida albicans clinical isolate after 24 hrs by sabouraud dextrose broth based microdilution method). Conditions: not given.
Format: functional
Method in brief: (§2)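 Clinical isolates identified by conventional methods and subcultured for purity. Broth microdilution per NCCLS in Sabouraud dextrose broth; compounds dissolved in DMSO and serially diluted; inoculum 10^3/mL. Controls: fungi without compound, medium only. Incubated 24 h at 37 °C. MIC is the lowest concentration with complete growth inhibition by unaided eye. Values are geometric means over isolates per species.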
With `CC/C(C)=N/N=C1\SCC(=O)N1CN1C(=O)c2ccccc2C1=O` the MIC was 2 µg/mL (≈ 5.81 µM). In the case of `C/C(=N\N=C1/SCC(=O)N1CN1C(=O)c2ccccc2C1=O)c1cccs1`, the MIC is reported as 4 µg/mL (≈ 10 µM). For `O=C1CS/C(=N\N=C\c2cccnc2)N1Cc1ccc([N+](=O)[O-])cc1`, the MIC was 256 µg/mL (≈ 720 µM). With `CCCCCC/C(C)=N/N=C1\SCC(=O)N1Cc1ccc([N+](=O)[O-])cc1` the MIC was 4 µg/mL (≈ 10.6 µM).

The compounds below were run on Nakaseomyces glabratus (assay: Antifungal activity against Candida glabrata clinical isolate after 24 hrs by sabouraud dextrose broth based microdilution method). Conditions: not given.
Format: functional
Method in brief: as §2
`CC/C(C)=N/N=C1\SCC(=O)N1CN1C(=O)c2ccccc2C1=O` was tested, and the MIC was 2 µg/mL (≈ 5.81 µM). `C/C(=N\N=C1/SCC(=O)N1CN1C(=O)c2ccccc2C1=O)c1cccs1` gave an MIC of 32 µg/mL (≈ 80.3 µM). With `O=C1CS/C(=N\N=C\c2cccnc2)N1Cc1ccc([N+](=O)[O-])cc1` the MIC was 32 µg/mL (≈ 90 µM). For `CCCCCC/C(C)=N/N=C1\SCC(=O)N1Cc1ccc([N+](=O)[O-])cc1`, the MIC was 2 µg/mL (≈ 5.31 µM).

Each compound was assayed on Candida tropicalis (assay: Antifungal activity against Candida tropicalis clinical isolate after 24 hrs by sabouraud dextrose broth based microdilution method). Conditions: not given.
Format: functional
Method in brief: as §2
`CC/C(C)=N/N=C1\SCC(=O)N1CN1C(=O)c2ccccc2C1=O` gave an MIC of 64 µg/mL (≈ 186 µM). `C/C(=N\N=C1/SCC(=O)N1CN1C(=O)c2ccccc2C1=O)c1cccs1` gave an MIC of 2 µg/mL (≈ 5.02 µM). `O=C1CS/C(=N\N=C\c2cccnc2)N1Cc1ccc([N+](=O)[O-])cc1` gave an MIC of 256 µg/mL (≈ 720 µM). `CCCCCC/C(C)=N/N=C1\SCC(=O)N1Cc1ccc([N+](=O)[O-])cc1` showed an MIC of 128 µg/mL (≈ 340 µM).

What follows are compounds tested on Pichia kudriavzevii (assay: Antifungal activity against Candida krusei clinical isolate after 24 hrs by sabouraud dextrose broth based microdilution method). Conditions: not given.
Format: functional
Method in brief: as §2
`CC/C(C)=N/N=C1\SCC(=O)N1CN1C(=O)c2ccccc2C1=O` gave an MIC of 8 µg/mL (≈ 23.2 µM). For `C/C(=N\N=C1/SCC(=O)N1CN1C(=O)c2ccccc2C1=O)c1cccs1`, the MIC was 4 µg/mL (≈ 10 µM). `O=C1CS/C(=N\N=C\c2cccnc2)N1Cc1ccc([N+](=O)[O-])cc1` gave an MIC of 128 µg/mL (≈ 360 µM). `CCCCCC/C(C)=N/N=C1\SCC(=O)N1Cc1ccc([N+](=O)[O-])cc1` showed an MIC of 128 µg/mL (≈ 340 µM).

Each compound was assayed on Candida parapsilosis (assay: Antifungal activity against Candida parapsilosis clinical isolate after 24 hrs by sabouraud dextrose broth based microdilution method). Conditions: Lodderomyces parapsilosis.
Format: functional
Method in brief: as §2
Compound `CC/C(C)=N/N=C1\SCC(=O)N1CN1C(=O)c2ccccc2C1=O` has an MIC of 8 µg/mL (≈ 23.2 µM). With `C/C(=N\N=C1/SCC(=O)N1CN1C(=O)c2ccccc2C1=O)c1cccs1` the MIC was 4 µg/mL (≈ 10 µM). Compound `O=C1CS/C(=N\N=C\c2cccnc2)N1Cc1ccc([N+](=O)[O-])cc1` has an MIC of 32 µg/mL (≈ 90 µM). Work on `CCCCCC/C(C)=N/N=C1\SCC(=O)N1Cc1ccc([N+](=O)[O-])cc1` yielded an MIC of 256 µg/mL (≈ 680 µM).

The compounds below were run on [Candida] sake (assay: Antifungal activity against Candida sake clinical isolate after 24 hrs by sabouraud dextrose broth based microdilution method). Conditions: Fermentozyma sake.
Format: functional
Method in brief: as §2
`CC/C(C)=N/N=C1\SCC(=O)N1CN1C(=O)c2ccccc2C1=O` showed an MIC of 2 µg/mL (≈ 5.81 µM). For `C/C(=N\N=C1/SCC(=O)N1CN1C(=O)c2ccccc2C1=O)c1cccs1`, the MIC was 8 µg/mL (≈ 20.1 µM). Compound `O=C1CS/C(=N\N=C\c2cccnc2)N1Cc1ccc([N+](=O)[O-])cc1` has an MIC of 32 µg/mL (≈ 90 µM). Work on `CCCCCC/C(C)=N/N=C1\SCC(=O)N1Cc1ccc([N+](=O)[O-])cc1` yielded an MIC of 256 µg/mL (≈ 680 µM).
